Legend:
Format in all cases: organism-based
Conditions in all cases: in vivo
Cupressus sempervirens [1] = assay: Phytotoxicity against Cupressus sempervirens var. pyramidalis assessed as browning of twigs at 0.1 to 0.2 mg/ml after 96 hrs
Procedure, shortened: (§1)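 Severed cypress or pine twig cuttings were placed in 3 mL of test solution at 0.1-0.2 mg/mL for 96 h, then moved to distilled water. They were kept in a growth chamber at 23 °C, 60% relative humidity and low light. Symptoms were scored over 21 days.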

Cupressus sempervirens [2] = assay: Phytotoxicity against Cupressus sempervirens var. pyramidalis assessed as sapwood stain like symptoms on seedlings at 0.1 to 0.2 mg/ml after 96 hrs
Procedure, shortened: (§2)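 A 0.1 mg/mL solution was injected into the cortical tissue 25 cm from the apex of 3-year-old cypress or 2-year-old pine seedlings. Stain, needle and blight symptoms were then scored.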

[3] = tested on: Hesperocyparis macrocarpa; assay: Phytotoxicity against Cupressus macrocarpa var. lambertiana assessed as browning of twigs at 0.1 to 0.2 mg/ml after 96 hrs; procedure, shortened: as §1
[4] = tested on: Hesperocyparis macrocarpa; assay: Phytotoxicity against Cupressus macrocarpa var. lambertiana assessed as sapwood stain like symptoms on seedlings at 0.1 to 0.2 mg/ml after 96 hrs; procedure, shortened: as §2
Hesperocyparis arizonica [5] = assay: Phytotoxicity against Cupressus arizonica assessed as browning of twigs at 0.1 to 0.2 mg/ml after 96 hrs; procedure, shortened: as §1
Hesperocyparis arizonica [6] = assay: Phytotoxicity against Cupressus arizonica assessed as sapwood stain like symptoms on seedlings at 0.1 to 0.2 mg/ml after 96 hrs; procedure, shortened: as §2
Pinus halepensis [7] = assay: Phytotoxicity against Pinus halepensis L assessed as yellowing of twigs at 0.1 to 0.2 mg/ml after 96 hrs; procedure, shortened: as §1
Pinus halepensis [8] = assay: Phytotoxicity against Pinus halepensis L assessed as appearance of severe needles on seedlings at 0.1 to 0.2 mg/ml after 96 hrs; procedure, shortened: as §2
Pinus radiata [9] = assay: Phytotoxicity against Pinus radiata L assessed as yellowing of twigs at 0.1 to 0.2 mg/ml after 96 hrs; procedure, shortened: as §1
Pinus radiata [10] = assay: Phytotoxicity against Pinus radiata L assessed as appearance of severe needles on seedlings at 0.1 to 0.2 mg/ml after 96 hrs; procedure, shortened: as §2
Solanum lycopersicum [11] = assay: Phytotoxicity against Lycopersicon esculatum L var. Marmande assessed as appearance of epinasty on petioles at 0.05 to 0.1 mg/ml after 48 hrs
Procedure, shortened: (§3)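 Tomato (var. Marmande) seedlings were grown at 25 °C, 70-80% relative humidity and a 12 h photoperiod. Cuttings from 21-day-old seedlings were placed in 3 mL of solution at 0.05-0.1 mg/mL for 48 h, then moved to distilled water. Epinasty and browning were scored over 2 days.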

Solanum lycopersicum [12] = assay: Phytotoxicity against Lycopersicon esculatum L var. Marmande assessed as browning of petioles and leaves at 0.05 to 0.1 mg/ml after 48 hrs; procedure, shortened: as §3

Measured: Activity

C/C=C/C=C\[C@H](O)[C@H]1CCC(=O)O1 [SAPINOFURANONE A]
Toxic: Cupressus sempervirens [1] | Cupressus sempervirens [2] | [3] | [4] | Hesperocyparis arizonica [5] | Hesperocyparis arizonica [6] | Pinus halepensis [7] | Pinus halepensis [8] | Pinus radiata [9] | Pinus radiata [10] | Solanum lycopersicum [11] | Solanum lycopersicum [12]

C/C=C/C=C\[C@@H](O)[C@H]1CCC(=O)O1 [SAPINOFURANONE B]
Toxic: Cupressus sempervirens [1] | Cupressus sempervirens [2] | [3] | [4] | Hesperocyparis arizonica [5] | Hesperocyparis arizonica [6] | Pinus halepensis [7] | Pinus halepensis [8] | Pinus radiata [9] | Pinus radiata [10] | Solanum lycopersicum [11] | Solanum lycopersicum [12]

From ChEMBL document CHEMBL1158012, “Sapinofuranones A and B, two new 2(3H)-dihydrofuranones produced by sphaeropsis sapinea, a common pathogen of conifers” (J Nat Prod, 1999)
